Among the data in ChEMBL document CHEMBL4513216, “Probing the Open Global Health Chemical Diversity Library for Multistage-Active Starting Points for Next-Generation Antimalarials” (ACS Infect Dis, 2020) are cytotoxicity values, retold here.

Each structure is given as a SMILES string.

The data set in a line: Toxicity liver stage against HepG2, at 10uM. The data set is classed as cell-based. Further details: test concentration 10 uM, cell line HepG2-A16-CD81EGFP. Particulars: human, HepG2-A16-CD81EGFP cells; read-out: INHIBITION
In outline:
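Uninfected HepG2-A16-CD81EGFP cells, 3 × 10^3 per well, 1536-well, plated on prespotted compound at 10 μM final, parasite-free screening media added to match infected plates; puromycin 10 μM positive, DMSO 0.5% negative; run in parallel with 48 h PbLuc assay at 37 °C, 5% CO2; viability by CellTiter-Glo luminescence, normalized to controls.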
`COc1ccc(C(=O)C2CCCN(Cc3ccon3)C2)c(OC)c1` (stereo unspecified): the cytotoxicity at 10 µM was -4.46%.
As to `CCOCCCNC(=O)C1(C)CCC(=O)N1Cc1ccccc1F` (stereo unspecified), the cytotoxicity at 10 µM is -5.57%.
In the case of `CCN(CC)CCNC(=O)CCc1c(C)nn(-c2cccc(Cl)c2)c1C`, the cytotoxicity at 10 µM was -5.34%.
Then `CC(C)CC(=O)N1CC(=O)N(Cc2ccco2)CC(O)C1` (stereo unspecified), with -8.23%; and `COc1c(C(N)=O)cn(C)c1-c1nc2cc(NC(C)=O)ccc2n1C`, with -46.5%.
As for `CN1C(=O)COc2ccc(C(=O)Cn3cnc4ccsc4c3=O)cc21`, the figure is 8.69%; as for `CC(C)n1cc(C(=O)NCCN(C)C)c2n[nH]c(=O)c-2c1`, 9.06%.
Then `Cn1nc(COCC2CC2)c2c1CCN(C(=O)c1ccno1)C2`, with 6.8%; and `CNC(=O)[C@H]1CC[C@@H]2[C@@H](CCN2c2ncccn2)O1`, with 6.25%.
Turning to `O=S(=O)(C1CC1)N1CC[C@]2(C[C@@H](OCC3CCOCC3)CO2)C1`, the cytotoxicity at 10 µM is 8.13%.
As for `COC[C@@]12CCO[C@@H]1CCN(C(=O)Cc1ccc(C)cc1)C2`, the figure is 1.47%; as for `Oc1nnc(-c2cccs2)c2sc(N3CCCC3)nc12`, -2.73%; as for `CC(=O)N1CCCC(c2cnc(-c3c(C)nn(C)c3C)cn2)C1` (stereo unspecified), 1.95%.
Then `O=C(Nc1c(N2CCCC2)cccc1N1CCCC1)c1cnccn1`, with -50.9%; and `CC(C)c1nc2n(n1)CC(Nc1ncnc3c1CCC3)CC2` (stereo unspecified), with -49.1%; and `CC(C#N)CN(C)Cc1cc(Cl)cc2cccnc12` (stereo unspecified), with -48.5%.
As for `Cc1ccc(C2CCCN2Cc2nc(-c3ccco3)no2)cc1` (stereo unspecified), the figure is 26.1%; as for `Cc1nnc2n1CCN(Cc1nc3ccccc3o1)C2`, -6.48%.
Regarding `N#CC1(NC(=O)Cc2cc(Cl)c3c(c2)OCCO3)CCC1`, the cytotoxicity at 10 µM is -8.05%.
As for `Cn1ccnc1CCNS(=O)(=O)c1ccc(Br)cc1`, the figure is 3.32%; as for `O=C(NCCOc1ccccc1)c1ccc2c(c1)C(=O)NC2=O`, 4.98%; as for `O=C(CNc1ccccc1Cl)Nc1cc(-n2cnnn2)ccc1F`, -4.38%.
Then `Cc1cccc(CNc2cncc(-n3cccn3)n2)c1`, with -7.09%; and `Cc1ccc(C(=O)NCCCS(C)(=O)=O)c(=O)[nH]1`, with -7.6%; and `CCCn1nc2c(cc1=O)CN(Cc1cc(C)no1)CC2`, with -11.6%.
Then `Cc1noc(CN(Cc2cccs2)C2CC2)n1`, with -0.243%.
Regarding `CNC(=O)NC(C)c1nc(-c2ccc(Br)cc2)no1` (stereo unspecified), the cytotoxicity at 10 µM is 7.71%.
For `CN(Cc1cnn(C)c1)C(=O)CN1CCCC1Cn1cncn1` (stereo unspecified), the cytotoxicity at 10 µM is 12.6%.
As for `N#Cc1cccc(CNc2cc(CO)ccc2Cl)c1`, the figure is 11.5%.
For the compound `CN(C)C(=O)Cc1nc(CN2CCCC2Cn2cccn2)cs1` (stereo unspecified), the cytotoxicity at 10 µM is 4.79%.
Then `Cn1cc(NC(=O)NCc2ccoc2)ccc1=O`, with 4.14%; and `CSCC(=O)N(C)Cc1ccccc1`, with -2.34%; and `Fc1ccc(NCc2nnsc2Cl)c(OC(F)F)c1`, with 0.811%.
As for `CCc1nc(C)ncc1C(=O)N1CCN(CC)c2ccccc21`, the figure is -10.1%; as for `CCCN(CC1CC1)S(=O)(=O)c1ccc(NC(C)=O)cc1`, 9.35%.
On to `CN(C)C(=O)CCNC(=O)NCc1ccc(Br)cc1Cl`, for which the cytotoxicity at 10 µM was 2.96%.
Then `Cc1cc(C)n(-c2ccc(C(C)NS(=O)(=O)CCCS(C)(=O)=O)cc2)n1` (stereo unspecified), with 7.04%; and `Cc1ccccc1C(C)CC(=O)N1CC[C@H](O)C1` (stereo partly specified), with -49.7%.
Then `CN(C)C1CCN(C(=O)CCc2cc(Br)cs2)CC1`, with -18%; and `CCc1nc(CNCC2(C(N)=O)CCOCC2)cs1`, with -3.97%; and `Cn1cc(C(=O)N2C[C@@H]3CN(S(C)(=O)=O)CCO[C@@H]3C2)cn1`, with 8.9%.
Then `Cc1cc(C(=O)NC2CCc3c(ccc(=O)n3CCN(C)C)C2)no1` (stereo unspecified), with -0.58%; and `Cc1csc(CN2CCC3(CC2)COC(COc2ccccn2)C3)n1` (stereo unspecified), with -113%; and `COCC(=O)NCc1cc(=O)n2c(n1)CN(Cc1ccco1)CCC2`, with -89.3%.
As for `Cc1ccccc1C(=O)N1CC[C@@H]2CN(c3ncccn3)CCO[C@@H]2C1`, the cytotoxicity at 10 µM is -72.4%.
Then `CCOCC1CN(CC2CC2)Cc2cnn(C)c21` (stereo unspecified), with -90.4%.
Then `CN(Cc1cccnc1)CC1CNCc2nccn2C1` (stereo unspecified), with -77.2%.
As for `CCS(=O)(=O)N1CCn2cc(CN(C)Cc3ccco3)nc2C1`, the figure is -74.4%.
On to `COCCC(=O)N1CC2(CCN(Cc3ccncc3)CC2)C1`, for which the cytotoxicity at 10 µM was -66.6%.
Then `C[C@H]1CN(C(=O)c2cscn2)C[C@@]12CCN(c1ccsc1)C2=O`, with -80.7%; and `O=C1CC[C@@H]2[C@@H](CCN2C(=O)c2ccsc2)N1CC1CC1`, with -10.9%; and `CN(Cc1cc(C(C)(C)C)n[nH]1)Cc1c[nH]nc1-c1ccc(F)cc1`, with -4.83%.
As for `Cc1nc2c(C)cccc2cc1C(=O)N1CCC2(CCNCC2)CC1`, the figure is -8.37%; as for `CCCn1c(C)c(CC(=O)N(C)CCO)c2c1CC(C)(C)CC2=O`, -3.64%.
Then `O=C(Cn1[nH]c2ccccc2c1=O)N1CCCC(CC2CC2)(C(=O)O)C1` (stereo unspecified), with 3.15%; and `Cc1cc(N2CCCN3CCC[C@H]3C2)n2nc(C)c(C)c2n1`, with 4.37%.
For the compound `COc1ccc(C(=O)N2CCOC(Cc3cccc(C(F)(F)F)c3)C2)o1` (stereo unspecified), the cytotoxicity at 10 µM was -0.869%.
Then `CCCSc1ncc(CN2CCN(C)C(=O)C2C)cn1` (stereo unspecified), with 7.75%; and `Cc1nonc1CN1CC[C@@](O)(C2CCOCC2)[C@H](C)C1`, with 7.31%; and `CC(=O)c1cc(CC(=O)N2CCN(CCOc3ccccc3)CC2)cs1`, with -5.48%.
Then `CCN(Cc1noc(C2CC2)n1)C(=O)c1onc2ccccc12`, with 1.61%; and `CC1(C)CN(Cc2cc(C3CCCCC3)no2)CC[C@]1(C)O`, with -4.59%; and `COCc1nc(Cn2ncn3cccc3c2=O)no1`, with -8.98%.
Consider `CCN(CCO)C[C@@H]1CN(C(=O)c2sc3ccccc3c2C)C[C@@H]1CO`, for which the cytotoxicity at 10 µM was -10.6%.
As for `Cc1nccnc1N1C[C@H]2CN(C3CCOCC3)C[C@@]2(C(=O)O)C1`, the figure is -6.93%; as for `Cc1cc(N2CCC(CO)(CC3CCCCO3)CC2)c2ccccc2n1` (stereo unspecified), 4.46%; as for `CCn1c(CC2CCN(C(=O)C3CNCCO3)CC2)nn(C)c1=O` (stereo unspecified), 2.14%.
As for `CCC1(O)CCCN(c2nc(C(C)(C)C)nc3c2cnn3C)C1` (stereo unspecified), the figure is -52.9%; as for `Cc1cc(N(C)CCn2ccnc2C)n2nccc2n1`, 4.09%.
Then `Cc1nsc(NC(=O)N2CCCCC2CCCO)n1` (stereo unspecified), with -46.3%; and `NC(=O)c1ccc(OCCCN2CCC3(CC2)OCCCC3O)cc1` (stereo unspecified), with -1.18%; and `CC(C(=O)N1CCCN(Cc2cnn(C(C)C)c2)CC1)n1ccnc1` (stereo unspecified), with -11.8%.
As for `CS(=O)(=O)NCC1CCCN(C(=O)COCC2CC2)C1` (stereo unspecified), the cytotoxicity at 10 µM is 4.28%.
As for `Cc1nn(C)c(C)c1C1CCCN1CC(=O)Nc1cccnc1` (stereo unspecified), the figure is -31.7%; as for `CC(C)c1nnc(CN2CCCC2Cn2cncn2)o1` (stereo unspecified), -11.1%; as for `COc1ccc(-n2ccc(C(=O)N3CCC(C(N)=O)C3)n2)cc1` (stereo unspecified), -6.04%.
As for `COc1cccc(OCCNCc2c(C)nn(C)c2N(C)C)c1`, the figure is 1.25%; as for `O=C(Nc1ccccc1)C1=NOC2(CCNCC2)C1`, 5.77%; as for `O=C(NCc1cccnc1)[C@H]1C[C@@H]2CCN(c3ccncn3)C[C@H]2O1`, 7.95%.
Consider `O=C(CN1CC(c2nc(C3CC3)no2)C1)NCC1CCCO1` (stereo unspecified), for which the cytotoxicity at 10 µM was -6.66%.
Then `Cc1nc(CN2C[C@@H]3CCCO[C@@H]3[C@H](NC(=O)CC3CC3)C2)cs1`, with 9.2%.
Then `O=C(c1cnccn1)N1CCN2C[C@H](Oc3cccc(F)c3)C[C@H]2C1`, with 11.7%.
With `Fc1cccc(CN2CCC3(CCN3c3ncccn3)C2)c1` (stereo unspecified), the cytotoxicity at 10 µM was determined as 15.3%.
As for `Cc1noc(C)c1CN1CC[C@H]2OCC[C@@]2(C(=O)N2CCOCC2)C1`, the figure is -77.2%; as for `CCn1ncc2c1C(COCC1CC1)N(Cc1c(C)noc1C)CC2` (stereo unspecified), 12.3%.
With `Cc1nnc(N2C[C@H](OCc3cccnc3)[C@H]3OCCC[C@H]32)s1`, the cytotoxicity at 10 µM was determined as 10.8%.
Then `c1cc(CO[C@@H]2CN(Cc3ccoc3)[C@@H]3CCCO[C@@H]32)ccn1`, with -102%; and `CN(C)C(=O)N1CCC(c2nc3ccc(N4CCCC4)cn3n2)CC1`, with 3.16%.
Turning to `Cn1nc(Cn2ccnc2)c2c1CN(C(=O)c1ccoc1)C2`, the cytotoxicity at 10 µM was -58.9%.
Consider `CCN1C[C@@H]2CN(c3cc(OC)ncn3)CCC[C@]2(C(=O)O)C1`, for which the cytotoxicity at 10 µM is -2.58%.
In the case of `Cc1ccc(CC(=O)N2CC[C@@H]3CN(CCN(C)C)CCO[C@@H]3C2)cc1`, the cytotoxicity at 10 µM was found to be 2.73%.
Then `O=C(c1cccnc1)N1CCn2nnc(COc3cccnc3)c2C1`, with 3.34%.
Then `CNC(=O)c1ccc(CN(C(C)C)C(C)C)o1`, with -1.88%; and `CCC(C)(C)NC(=O)c1ncn2c1CN(C)S(=O)(=O)c1ccccc1-2`, with -137%.
As for `Cc1ncc2c(n1)CN(C=C1NN=C(c3occc3C)O1)CC2`, the figure is -2.7%; as for `O=C(c1ccc2c(c1)[nH]c(=O)n2C1CCC(O)CC1)N1CCOCC1` (stereo unspecified), -41.4%.
